Measured values from ChEMBL document CHEMBL1147098, “Growth inhibition of Toxoplasma gondii and Plasmodium falciparum by nanomolar concentrations of 1-hydroxy-2-dodecyl-4(1H)quinolone, a high-affinity inhibitor of alternative (type II) NADH dehydrogenases” (Antimicrob Agents Chemother, 2007).
The source made the active and inactive calls. The calls are words filed in the database; no cut-off is given here.

Tests used:
[1] = test system: Toxoplasma gondii; assay: Susceptibility of Toxoplasma gondii lacZ-transfected RH strain in human foreskin fibroblasts assessed as growth at 0.1 uM to 0.01 uM after 30 hrs by colorimetric assay; assay type: functional
How it was run: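 HFF infected with β-galactosidase-expressing RH strain and exposed to 1-hydroxy-2-alkyl-4(1H)quinolone alkyl derivatives at 0.1 and 0.01 μM. Replication quantified by colorimetric β-galactosidase assay with chlorophenol red-β-D-galactopyranoside substrate.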

[2] = test system: Plasmodium falciparum; assay: Inhibition of Plasmodium falciparum trophozoite replication after 36 hrs by fluorometric assay; assay type: functional, organism-based
How it was run: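 FCBR young trophozoites (2% initial parasitemia) in RPMI 1640 with 10% human plasma and group A erythrocytes, gassed 90% N2/5% O2/5% CO2, exposed 36 h to 1 μM-1 nM. Erythrocytes lysed with saponin, pellets solubilized in guanidium-HCl/sodium acetate, stained with Hoechst 33258, read at 340/460 nm in triplicate. 2 μM chloroquine defined background.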

[3] = test system: Toxoplasma gondii; assay: Effect on Toxoplasma gondii RH growth in human foreskin fibroblasts incubated with 0.1 uM for 24 hrs assessed as recovery after 72 hrs without drug; assay type: functional
[4] = test system: HFF; assay: Inhibitory effect on metabolic activity of HFF cells upto 10 uM by Alamar Blue assay; assay type: functional, cell-based; settings: Homo sapiens
[5] = test system: Toxoplasma gondii; assay: (§1) Effect on Toxoplasma gondii RH growth in human foreskin fibroblasts incubated with 0.1 uM for 24 hrs after 6 hrs postinfection assessed as recovery after 72 hrs without drug; assay type: functional
[6] = test system: Plasmodium falciparum; assay: Reduced parasitaemia in Plasmodium falciparum FCBR ring stage parasites; assay type: functional, organism-based
How it was run: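 Sorbitol-synchronized FCBR ring-stage cultures (initial parasitemia 3.2%) in T25 flasks, exposed 48 h to 1 μM, 100 nM, 10 nM and 1 nM. Parasitemia counted on Giemsa-stained blood smears relative to DMSO control.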

[7] = test system: Toxoplasma gondii; assay: Inhibition of Toxoplasma gondii lacZ-transfected RH strain in human foreskin fibroblasts assessed as beta galactosidase activity after 30 hrs by colorimetric assay; assay type: functional, organism-based
How it was run: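 lacZ-expressing RH tachyzoites (1 × 10^4/well) infected HFF for 4 h at 37°C in 1% DMEM without phenol red, washed, then exposed in duplicate to 1, 0.1, 0.01 and 0.001 μM with 100 μM chlorophenol red-β-D-galactopyranoside (final) at 37°C. Absorbance at 570 and 630 nm read at 30 h postinfection.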

[8] = test system: Toxoplasma gondii; assay: as §1; assay type: functional; remark: listed apart in the source
[9] = test system: Toxoplasma gondii; assay: Inhibition of Toxoplasma gondii RH replication in human foreskin fibroblasts incubated for 24 hrs with drug after 2 hrs postinfection by immunofluorescence microscopy; assay type: functional, organism-based
[10] = test system: Toxoplasma gondii; assay: Inhibition of Toxoplasma gondii RH replication in human foreskin fibroblasts incubated for 24 hrs with drug after 36 hrs postinfection by immunofluorescence microscopy; assay type: functional, organism-based
[11] = test system: Toxoplasma gondii; assay: Effect on Toxoplasma gondii RH growth in human foreskin fibroblasts incubated with 1 uM for 24 hrs assessed as recovery after 72 hrs without drug; assay type: functional
[12] = test system: Toxoplasma gondii; assay: Inhibition of invasion of Toxoplasma gondii RH in human foreskin fibroblasts assessed as decreased infection rate pretreated with 1 to 1000 nM after 2 hrs before infection; assay type: functional, organism-based
How it was run: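 Extracellular tachyzoites pretreated 2 h with 1 to 1,000 nM before infecting HFF; infection rate compared with untreated parasites.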

[13] = test system: Toxoplasma gondii; assay: Inhibition of Toxoplasma gondii RH replication in human foreskin fibroblasts incubated for 24 hrs with drug after 2 hrs postinfection by immunofluorescence microscopy

SMILES: CCCCCCCCc1cc(=O)c2ccccc2n1O
- Activity [1]: 14.8%

SMILES: CCCCCCCCCCCCc1cc(=O)c2ccccc2n1O
- IC50 [2]: 14 nM
- Activity [3]: 49.3%
- Activity [4]: inactive
- Activity [5]: 65.8%
- IC50 [6]: 54.7 nM
- IC50 [7]: 3.7 nM
- Activity [8]: 65.8%
- IC50 [9]: 2.4 nM
- Activity [1]: 42.6%
- IC50 [10]: 4 nM
- Activity [11]: 2.9%
- Activity [12]: inactive

SMILES: O=C1C(O)=C([C@H]2CC[C@H](c3ccc(Cl)cc3)CC2)C(=O)c2ccccc21 [ATOVAQUONE]
- IC50 [13]: 9 nM

SMILES: CCCCCc1cc(=O)c2ccccc2n1O
- Activity [1]: 98.2%

SMILES: CCCCCCc1cc(=O)c2ccccc2n1O
- Activity [1]: 16.3%

SMILES: CCCCCCCCCCCCCCc1cc(=O)c2ccccc2n1O
- Activity [1]: 37.9%
